{"source": "ChEMBL document CHEMBL3120104", "about": "“Discovery of the first C-nucleoside HCV polymerase inhibitor (GS-6620) with demonstrated antiviral response in HCV infected patients” (J Med Chem, 2014)", "key": {"[1]": {"molecular_target": "DNA-directed RNA polymerase, mitochondrial (Homo sapiens) (UniProt O00411)", "sequence (O00411 whole entry)": "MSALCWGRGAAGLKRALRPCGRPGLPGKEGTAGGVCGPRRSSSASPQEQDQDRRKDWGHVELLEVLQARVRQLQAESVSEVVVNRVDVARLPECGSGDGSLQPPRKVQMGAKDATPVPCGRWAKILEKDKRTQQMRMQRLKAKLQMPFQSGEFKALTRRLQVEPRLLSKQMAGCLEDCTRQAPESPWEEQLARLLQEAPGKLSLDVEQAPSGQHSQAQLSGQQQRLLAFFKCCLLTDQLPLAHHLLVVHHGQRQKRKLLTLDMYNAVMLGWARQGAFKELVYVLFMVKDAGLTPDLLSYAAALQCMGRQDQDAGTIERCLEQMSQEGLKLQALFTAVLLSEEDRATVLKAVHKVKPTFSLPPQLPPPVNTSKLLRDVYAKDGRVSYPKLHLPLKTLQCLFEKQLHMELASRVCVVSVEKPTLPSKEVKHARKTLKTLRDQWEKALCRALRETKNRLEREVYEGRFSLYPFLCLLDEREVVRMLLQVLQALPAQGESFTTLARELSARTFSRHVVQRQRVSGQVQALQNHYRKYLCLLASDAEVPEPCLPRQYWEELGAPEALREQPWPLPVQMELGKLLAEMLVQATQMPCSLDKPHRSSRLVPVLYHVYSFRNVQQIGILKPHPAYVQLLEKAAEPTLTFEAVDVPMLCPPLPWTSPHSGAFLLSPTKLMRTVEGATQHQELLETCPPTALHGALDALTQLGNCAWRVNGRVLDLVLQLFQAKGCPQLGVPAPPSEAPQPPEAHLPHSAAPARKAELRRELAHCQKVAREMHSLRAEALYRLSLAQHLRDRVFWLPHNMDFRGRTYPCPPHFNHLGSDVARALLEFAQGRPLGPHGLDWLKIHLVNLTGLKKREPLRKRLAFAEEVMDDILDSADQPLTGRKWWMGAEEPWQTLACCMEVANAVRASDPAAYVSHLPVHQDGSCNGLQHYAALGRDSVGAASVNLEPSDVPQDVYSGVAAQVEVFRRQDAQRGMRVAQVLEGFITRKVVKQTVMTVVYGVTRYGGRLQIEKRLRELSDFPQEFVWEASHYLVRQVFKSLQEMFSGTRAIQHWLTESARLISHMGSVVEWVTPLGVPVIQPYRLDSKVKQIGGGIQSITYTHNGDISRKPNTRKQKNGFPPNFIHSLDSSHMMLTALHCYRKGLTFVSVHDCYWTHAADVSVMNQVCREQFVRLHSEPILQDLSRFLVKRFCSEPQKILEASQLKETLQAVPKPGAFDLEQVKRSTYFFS", "assay": "Inhibition of mitochondrial RNA polymerase (unknown origin) assessed as inhibition of single nucleotide incorporation", "conditions": "concentration not given here", "how_it_was_run": "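Reactions started with 500 μM (final) natural NTP or NTP analog. Time-point aliquots were quenched in EDTA/formamide, heated to 65 °C, resolved on 20% polyacrylamide/8 M urea gels, and product formation quantified by phosphorimaging.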"}, "Hepatitis C virus [2]": {"test_system": "Hepatitis C virus", "assay": "Antiviral activity against HCV genotype 1b infected in human HuH7 cells assessed as inhibition of viral replication after 3 days by luminescence assay", "type": "functional, organism-based, Hepacivirus hominis", "conditions": "Huh-7, 72 h", "how_it_was_run": "(§1)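 Multiplex replicon assay carrying a renilla luciferase reporter, with stable GT1b, 1a and 2a replicons and chimeric 2b, 3a, 4a, 5a and 6a replicons. 2000 replicon cells/well in medium without Geneticin. Ten-step 1:3 serial dilutions, four replicates, 0.44% DMSO final. Incubated 3 days at 37 °C, 5% CO₂. Luminescence normalised to DMSO wells and to protease-inhibitor (ITMN-191) wells. EC50 from a four-parameter Hill fit.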"}, "[3]": {"assay": "Inhibition of HCV genotype 1b recombinant NS5B RNA dependent RNA polymerase using sshRNA as substrate incubated for 5 mins prior to compound addition measured after 90 mins in presence of [33P]GTP"}, "[4]": {"assay": "Metabolic stability in serum (unknown origin)", "type": "ADME"}, "Hepatitis C virus [5]": {"test_system": "Hepatitis C virus", "assay": "Selectivity ratio of EC50 for HCV harboring NS5B RNA dependent RNA polymerase S282T mutant to EC50 for wild-type HCV", "type": "functional, Hepacivirus hominis"}, "[6]": {"assay": "Toxicity in dog after 7 days", "type": "organism-based, Canis lupus familiaris", "conditions": "in vivo", "how_it_was_run": "(§2)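 Nonclinical 7-day toxicology study with daily dosing up to 300 mg/(kg day) in rats and up to 75 mg/(kg day) in dogs; NOAEL set from test-article related findings.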"}, "[7]": {"assay": "Toxicity in rat after 7 days", "type": "organism-based", "conditions": "in vivo", "how_it_was_run": "as §2"}, "[8]": {"assay": "Efflux ratio of apparent permeability across human Caco2 cells at 100 uM", "type": "ADME, cell-based", "conditions": "Caco-2", "how_it_was_run": "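Caco-2 monolayers grown to confluence for at least 21 days; membrane integrity checked by TEER after equilibration in transport buffer. Compound added to apical or basolateral side (duplicate wells) to give forward and reverse permeability. Receiver samples taken at 1 and 2 h, acetonitrile-precipitated, and quantified by LC/MS/MS. Papp calculated from receiver slope, volume and monolayer area. Recovery also measured.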"}, "[9]": {"assay": "Oral absorption in beagle dog at 5 mg/kg, po by LC/MS/MS analysis", "type": "ADME, organism-based, Canis lupus familiaris", "parameters": "dose 5 mg/kg, route oral", "conditions": "in vivo", "how_it_was_run": "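Naive male beagle dogs were dosed once, orally at 5 mg/kg in EtOH/PEG 400/50 mM citrate buffer pH 4 (5/40/55), or intravenously at 0.5 mg/kg for reference. Plasma was sampled over 24 h and processed by acetonitrile precipitation. Bioavailability %F = AUC_po × Dose_iv / (AUC_iv × Dose_po).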"}, "Syrian golden hamster [10]": {"test_system": "Syrian golden hamster", "assay": "Cmax in golden syrian hamster assessed as liver triphosphate level at 5 mg/kg, po by LC/MS/MS analysis", "type": "ADME, organism-based, Mesocricetus auratus", "parameters": "dose 5 mg/kg, route oral", "conditions": "in vivo", "how_it_was_run": "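Groups of 12 Golden Syrian hamsters were dosed orally at 5 mg-equiv/kg. Vehicle was EtOH/PEG400/water buffered with 50 mM pH 4 citrate at 2.5 mg-equiv/mL. Liver was homogenized in four volumes of ice-cold 0.1% KOH/67 mM EDTA in 70% MeOH containing 0.25 μM Cl-ATP, then centrifuged, dried and reconstituted in 1 mM ammonium phosphate pH 7.0. Triphosphate was measured by LC/MS/MS, with endogenous ATP checked for sample stability.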"}, "Syrian golden hamster [11]": {"test_system": "Syrian golden hamster", "assay": "Cmax in golden syrian hamster assessed as liver triphosphate level at 1 mg/kg, iv by LC/MS/MS analysis", "type": "ADME, organism-based, Mesocricetus auratus", "parameters": "dose 1 mg/kg, route intravenous", "conditions": "in vivo", "how_it_was_run": "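Golden Syrian hamsters in groups of 12, dosed iv at 1 mg-equiv/kg in EtOH/PEG400/water adjusted to pH 4 with HCl (0.5 mg-equiv/mL). Liver homogenised in ice-cold 70% MeOH with 0.1% KOH, 67 mM EDTA and 0.25 μM Cl-ATP internal standard, then centrifuged, dried and reconstituted. Triphosphate measured by LC/MS/MS; endogenous ATP checked for sample stability.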"}, "[12]": {"assay": "Lipophilicity, log D of the compound by HPLC/UV method", "type": "physicochemical", "how_it_was_run": "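A 10 mM DMSO stock was diluted 1:100 into 1:1 acetonitrile/water, shaken 30 min, and analysed by HPLC/UV on a C18 column with 20 mM ammonium acetate/acetonitrile mobile phase.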"}, "[13]": {"assay": "Cytotoxicity against human HuH7 cells after 3 days by fluorescence assay", "type": "cell-based", "conditions": "Huh-7 cells", "how_it_was_run": "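Huh-7 HCV replicon cells were seeded at 2000 cells/well in medium without Geneticin. Compounds were added as ten-point 1:3 DMSO dilutions in quadruplicate (final DMSO 0.44%), with […] as the 100% cytotoxicity control. After 3 days at 37 °C, cells were washed and given 400 nM calcein AM for 30 min at RT, and fluorescence read at ex 490/em 520 nm. Signal was normalized to DMSO and puromycin wells, and CC50 taken from a four-parameter Hill fit.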"}, "Hepatitis C virus [14]": {"test_system": "Hepatitis C virus", "assay": "Antiviral activity against HCV genotype 2a", "type": "functional, organism-based, Hepacivirus hominis", "conditions": "pooled result: one value given for 8 cell lines, strains, targets or settings", "how_it_was_run": "as §1"}, "Hepatitis C virus [15]": {"test_system": "Hepatitis C virus", "assay": "Antiviral activity against HCV genotype 1 infected in human patient assessed as viral load reduction at 900 mg, bid relative to placebo", "type": "functional, Hepacivirus hominis"}, "Hepatitis C virus [16]": {"test_system": "Hepatitis C virus", "assay": "Antiviral activity against HCV genotype 1 infected in human patient assessed as viral load reduction at 450 mg administered as solution bid relative to baseline control", "type": "functional, Hepacivirus hominis", "how_it_was_run": "(§3)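 Randomized, double-blind, placebo-controlled, multiple-dose, dose-escalation trial in treatment-naive patients chronically infected with HCV genotype 1. Cohorts had eight active and two placebo subjects. Doses ran from 50 mg once daily to 900 mg BID, fed or fasted, for 5 days. Read-out was median viral load change (log10 IU/mL) from baseline.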"}, "Hepatitis C virus [17]": {"test_system": "Hepatitis C virus", "assay": "Antiviral activity against HCV genotype 1 infected in human patient assessed as viral load reduction at 900 mg administered as tablet formulation bid for 5 days relative to baseline control", "type": "functional, Hepacivirus hominis", "how_it_was_run": "as §3"}, "Homo sapiens": {"test_system": "Homo sapiens", "assay": "Toxicity in human patient infected with HCV genotype 1 administered twice a day for 5 days", "type": "organism-based", "conditions": "in vivo, 120 h", "how_it_was_run": "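Randomized, double-blind, placebo-controlled multiple-dose escalation in treatment-naive patients chronically infected with HCV genotype 1. Nine cohorts (8 active, 2 placebo each) received 50 mg once daily up to 900 mg BID, fed or fasted, for 5 days. Safety, tolerability and viral load were assessed.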"}, "[18]": {"assay": "Toxicity in po dosed Sprague-Dawley rat assessed as necrosis in organs administered qd for 7 days", "type": "organism-based", "conditions": "in vivo"}, "Rattus norvegicus": {"test_system": "Rattus norvegicus", "assay": "Toxicity in Sprague-Dawley rat assessed as death at 20 to 40 mg/kg, po qd for 7 days", "type": "organism-based", "parameters": "dose 20-40 mg/kg, route oral", "conditions": "in vivo, 168 h"}}}
{"smiles": "C[C@@]1(c2ccc3c(N)ncnn23)O[C@H](CO)[C@@H](O)[C@@]1(C)O", "values": [{"measurement": "inhibition", "setting": "[1]", "result": 0.08, "unit": "%"}, {"measurement": "EC50", "setting": "Hepatitis C virus [2]", "result": "> 89", "unit": "µM"}, {"measurement": "IC50", "setting": "[3]", "result": 55, "unit": "µM"}]}
{"smiles": "CC(C)OC(=O)[C@H](C)NP(=O)(OC[C@H]1O[C@@](C#N)(c2ccc3c(N)ncnn23)[C@](C)(O)[C@@H]1OC(=O)C(C)C)Oc1ccccc1", "note": "(stereo partly drawn)", "values": [{"measurement": "Stability", "setting": "[4]", "result": "Stable"}, {"measurement": "Ratio EC50", "setting": "Hepatitis C virus [5]", "result": ">95"}, {"measurement": "NOAEL at 168 h", "setting": "[6]", "result": "> 75", "unit": "mg/kg/day"}, {"measurement": "NOAEL at 168 h", "setting": "[7]", "result": "> 300", "unit": "mg/kg/day"}, {"measurement": "efflux ratio at 100 µM", "setting": "[8]", "result": "< 2"}, {"measurement": "Fa", "setting": "[9]", "result": 88, "unit": "%"}, {"measurement": "Cmax", "setting": "Syrian golden hamster [10]", "result": 3.67, "unit": "µM"}, {"measurement": "Cmax", "setting": "Syrian golden hamster [11]", "result": 4.5, "unit": "µM"}, {"measurement": "logD", "setting": "[12]", "result": 2.9}, {"measurement": "CC50 at 72 h", "setting": "[13]", "result": 47, "unit": "µM"}, {"measurement": "EC50", "setting": "Hepatitis C virus [2]", "result": 0.61, "unit": "µM"}]}
{"smiles": "CC(C)OC(=O)[C@H](C)N[P@](=O)(OC[C@H]1O[C@@](C#N)(c2ccc3c(N)ncnn23)[C@](C)(O)[C@@H]1OC(=O)C(C)C)Oc1ccccc1", "note": "[GS-6620]", "values": [{"measurement": "Stability", "setting": "[4]", "result": "Stable"}, {"measurement": "EC50", "setting": "Hepatitis C virus [14]", "result": 0.068, "unit": "µM"}, {"measurement": "Activity", "setting": "Hepatitis C virus [15]", "result": 1.14, "unit": "log10IU/ml"}, {"measurement": "Activity", "setting": "Hepatitis C virus [16]", "result": 1.63, "unit": "log10IU/ml"}, {"measurement": "Activity", "setting": "Hepatitis C virus [17]", "result": 1.73, "unit": "log10IU/ml"}, {"measurement": "MTD", "setting": "Homo sapiens", "result": 900, "unit": "mg"}]}
{"smiles": "C[C@@]1(O)[C@H](O)[C@@H](CO)O[C@H]1c1ccc2c(N)ncnn12", "values": [{"measurement": "inhibition", "setting": "[1]", "result": 21, "unit": "%"}, {"measurement": "NOAEL at 168 h", "setting": "[18]", "result": "< 5", "unit": "mg/kg/day"}, {"measurement": "Activity", "setting": "Rattus norvegicus", "result": "Toxic"}]}
